Test results taken from ChEMBL document CHEMBL3779799, “Antifibrotic and anticancer action of 5-ene amino/iminothiazolidinones” (Eur J Med Chem, 2016).

How the values were obtained:
HFL1 [1] = experiment: Antifibrotic activity in HFL1 cells assessed as inhibition of cell viability after 48 hrs by sulforhodamine B assay; type: functional, cell-based; details: Homo sapiens, HFL1, 48 h
Procedure, shortened: (§1)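 HFL-1 human fetal lung fibroblasts (DMEM, 10% FCS, passages 14–18) seeded at 8000 cells/well, attached overnight, then exposed to a range of concentrations for 48 h in triplicate. Cells were fixed with TCA and stained with 0.4% SRB, bound dye was solubilized in Tris, and OD was read at 570 nm relative to control.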

HFL1 [2] = experiment: Antifibrotic activity in HFL1 cells assessed as inhibition of cell viability at >1 uM after 48 hrs by sulforhodamine B assay relative to control; type: functional; details: Homo sapiens, HFL1, 48 h; procedure, shortened: as §1
[3] = Cytotoxicity against human NCI60 cells assessed as cell growth at 10^-5 M after 48 hrs by sulforhodamine B assay relative to control; type: functional; details: NCI60, 48 h, read-out: Activity
Procedure, shortened: (§2)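 NCI ~60 human tumor cell line one-dose screen covering nine cancer types. Cells were preincubated 24–48 h, then exposed to compound at 10^-5 M for 48 h. SRB protein staining was the endpoint, and growth percent was calculated versus untreated control cells.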

[4] = Cytotoxicity against human SNB75 cells assessed as cell growth at 10^-5 M after 48 hrs by sulforhodamine B assay relative to control; type: functional; details: SNB-75, 48 h, read-out: Activity; procedure, shortened: as §2
[5] = Cytotoxicity against human SF295 cells assessed as cell growth at 10^-5 M after 48 hrs by sulforhodamine B assay relative to control; type: functional; details: SF-295, 48 h, read-out: Activity; procedure, shortened: as §2
MDA-MB-435 = experiment: Cytotoxicity against human MDA-MB-435 cells assessed as cell growth at 10^-5 M after 48 hrs by sulforhodamine B assay relative to control; type: functional; details: MDA-MB-435, 48 h, read-out: Activity; procedure, shortened: as §2
[6] = Antioxidant activity assessed as inhibition of superoxide anion generation measured for 3 mins by nitro blue tetrazolium assay; type: physicochemical
Procedure, shortened: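 Cell-free superoxide generated by xanthine (1 mM) and xanthine oxidase (0.11 U/mL), with NBT (50 µM) as detector. Compounds in DMSO were tested up to 10 µM, with DMSO held at 0.1%. NBT reduction rate (dA560/dt) was read spectrophotometrically over 3 min from the linear part.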

[7] = Cytotoxicity against human MOLT4 cells assessed as cell growth at 10^-5 M after 48 hrs by sulforhodamine B assay relative to control; type: functional; details: MOLT-4, 48 h, read-out: Activity; procedure, shortened: as §2
[8] = Cytotoxicity against human RPMI8226 cells assessed as cell growth at 10^-5 M after 48 hrs by sulforhodamine B assay relative to control; type: functional; details: RPMI-8226, 48 h, read-out: Activity; procedure, shortened: as §2
NCI-H522 = experiment: Cytotoxicity against human NCI-H522 cells assessed as cell growth at 10^-5 M after 48 hrs by sulforhodamine B assay relative to control; type: functional; details: NCI-H522, 48 h, read-out: Activity; procedure, shortened: as §2
[9] = Cytotoxicity against human UO31 cells assessed as cell growth at 10^-5 M after 48 hrs by sulforhodamine B assay relative to control; type: functional; details: UO-31, 48 h, read-out: Activity; procedure, shortened: as §2

COc1ccc(-c2nnc(NC3=NC(=O)/C(=C/c4ccc(N(C)C)cc4)S3)o2)cc1
IC50 (HFL1 [1]): 150 nM | Emax (HFL1 [2]): 52.4% | growth at 10 µM [3]: 92.8% | growth at 10 µM [4]: 60.4% | growth at 10 µM [5]: 69.8% | growth at 10 µM (MDA-MB-435): 47.8%

CN(C1=NC(=O)/C(=C2/C(=O)Nc3ccccc32)S1)c1ccc(O)cc1
IC50 [6]: 350 nM | Emax ([6]; 0.05 h): 71.7% | IC50 (HFL1 [1]): 1780 nM | Emax (HFL1 [2]): 27.3% | growth at 10 µM [3]: 85.6% | growth at 10 µM [7]: 60.2% | growth at 10 µM [8]: 55.2% | growth at 10 µM (NCI-H522): 65.2% | growth at 10 µM [9]: 21.4%
